# Data as given in ChEMBL document CHEMBL4627265, “Optimization of 8-oxoadenines with toll-like-receptor 7 and 8 activity” (Bioorg Med Chem Lett, 2020).
# Activity calls are given as the source filed them. No cut-off for these calls is given here.
# Assays:
# [1] = target: T1, Toll-like receptor 7 (Homo sapiens) (UniProt Q9NYK1); experiment: Agonist activity at TLR7 in human PBMC assessed as induction of plasmacytoid dendritic cell maturation by measuring CD80 level at 0.1 uM after 6 hrs by flow cytometry; assay type: cell-based
# T1 sequence (whole entry): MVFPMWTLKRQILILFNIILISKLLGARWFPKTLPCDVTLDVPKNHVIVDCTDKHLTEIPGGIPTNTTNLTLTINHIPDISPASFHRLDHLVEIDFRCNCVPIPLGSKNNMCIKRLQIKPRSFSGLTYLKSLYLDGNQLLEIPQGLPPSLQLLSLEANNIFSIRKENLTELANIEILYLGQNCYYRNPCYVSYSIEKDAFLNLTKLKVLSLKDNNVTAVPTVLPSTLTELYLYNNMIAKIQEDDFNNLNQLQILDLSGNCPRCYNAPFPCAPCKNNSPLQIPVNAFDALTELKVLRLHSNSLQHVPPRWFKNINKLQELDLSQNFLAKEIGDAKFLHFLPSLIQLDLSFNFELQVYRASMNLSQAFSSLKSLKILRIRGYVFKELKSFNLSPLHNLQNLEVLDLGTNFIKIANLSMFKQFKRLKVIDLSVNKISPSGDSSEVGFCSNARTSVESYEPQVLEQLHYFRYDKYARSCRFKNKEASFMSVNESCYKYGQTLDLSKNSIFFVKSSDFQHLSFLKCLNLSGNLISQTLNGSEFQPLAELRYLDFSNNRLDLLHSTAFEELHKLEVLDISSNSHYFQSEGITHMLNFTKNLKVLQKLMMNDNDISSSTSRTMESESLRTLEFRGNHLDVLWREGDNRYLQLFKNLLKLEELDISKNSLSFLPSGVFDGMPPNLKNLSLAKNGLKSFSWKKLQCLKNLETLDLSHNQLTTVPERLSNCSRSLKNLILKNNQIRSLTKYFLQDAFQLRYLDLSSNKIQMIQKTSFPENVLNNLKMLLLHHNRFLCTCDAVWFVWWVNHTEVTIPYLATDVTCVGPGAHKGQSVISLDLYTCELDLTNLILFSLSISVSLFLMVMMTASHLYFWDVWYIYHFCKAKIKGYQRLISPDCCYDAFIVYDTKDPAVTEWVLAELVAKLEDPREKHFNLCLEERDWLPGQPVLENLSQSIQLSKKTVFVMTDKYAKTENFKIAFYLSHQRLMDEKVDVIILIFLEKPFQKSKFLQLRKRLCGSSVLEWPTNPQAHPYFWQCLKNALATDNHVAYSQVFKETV
# In short: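 hPBMCs stimulated 6 h at a single 0.1 μM dose; HLA-DR, MHC-I, CD80 and CD86 on mDCs and pDCs measured by flow cytometry, expressed as fold change versus unstimulated cells. Mean ± SD of three independent experiments in three different donors.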
# [2] = target: T2, Toll-like receptor 9 (Homo sapiens) (UniProt Q9NR96); experiment: Agonist activity at human TLR9 expressed in HEK293 cells by SEAP reporter gene assay; assay type: cell-based
# T2 sequence (whole entry): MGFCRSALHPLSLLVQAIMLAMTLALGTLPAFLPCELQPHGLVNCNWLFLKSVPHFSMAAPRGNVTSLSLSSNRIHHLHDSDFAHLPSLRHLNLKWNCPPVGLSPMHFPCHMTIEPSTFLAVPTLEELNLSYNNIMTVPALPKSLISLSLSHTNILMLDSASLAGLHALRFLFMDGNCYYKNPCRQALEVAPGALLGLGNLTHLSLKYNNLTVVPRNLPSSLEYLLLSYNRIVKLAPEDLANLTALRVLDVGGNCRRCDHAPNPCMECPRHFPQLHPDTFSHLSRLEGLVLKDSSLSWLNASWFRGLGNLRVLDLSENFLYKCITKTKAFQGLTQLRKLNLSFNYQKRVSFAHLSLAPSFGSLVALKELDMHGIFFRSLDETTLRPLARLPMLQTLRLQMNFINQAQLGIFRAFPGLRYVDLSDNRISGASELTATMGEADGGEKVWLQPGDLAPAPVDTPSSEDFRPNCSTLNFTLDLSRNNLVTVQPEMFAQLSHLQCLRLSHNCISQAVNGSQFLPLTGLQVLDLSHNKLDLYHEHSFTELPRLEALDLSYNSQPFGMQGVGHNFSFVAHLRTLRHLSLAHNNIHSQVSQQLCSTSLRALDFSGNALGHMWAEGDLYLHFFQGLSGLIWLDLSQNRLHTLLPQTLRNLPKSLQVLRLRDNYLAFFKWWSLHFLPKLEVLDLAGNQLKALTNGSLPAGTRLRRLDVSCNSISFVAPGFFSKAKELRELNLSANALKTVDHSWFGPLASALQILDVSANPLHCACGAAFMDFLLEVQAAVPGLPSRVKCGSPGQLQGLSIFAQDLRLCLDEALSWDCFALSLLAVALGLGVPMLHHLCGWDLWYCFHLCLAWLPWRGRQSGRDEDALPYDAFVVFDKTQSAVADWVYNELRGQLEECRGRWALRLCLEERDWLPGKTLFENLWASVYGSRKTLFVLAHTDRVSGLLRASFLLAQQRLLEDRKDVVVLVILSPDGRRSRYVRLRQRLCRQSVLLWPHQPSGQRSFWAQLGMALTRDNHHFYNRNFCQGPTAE
compound,measurement,setting,value
Nc1nc(OCCCCO)nc2c1[nH]c(=O)n2CC1CCNCC1,Activity,[1],inactive
same,Activity,[2],inactive
